Assay results: ChEMBL document CHEMBL1144718, “Novel 3-aroylpyrazolo[5,1-c][1,2,4]benzotriazine 5-oxides 8-substituted, ligands at GABAA/benzodiazepine receptor complex: synthesis, pharmacological and molecular modeling studies” (Bioorg Med Chem, 2008)
Values belong to the molecule of their own block, whether it stands above or below them. Calls of active or inactive are those of the source. The rule behind the calls is not given here.

Experiments:
[1] = Displacement of [3H]flumazenil from GABAA/BzR complex in bovine cerebral cortex membrane; assay type: cell membranes, Bos taurus
Outline: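 Bovine cerebral cortex membranes in 50 mM Tris-citrate pH 7.4 incubated with [3H]Ro15-1788 (1–2 nM) for 1 h at 4 °C to equilibrium; nonspecific binding with 10^-5 M diazepam; DMSO ≤1%. Ki from ≥6 concentrations (10^-9–10^-5 M) by curve fitting and Cheng–Prusoff; percent inhibition at 10 µM; five determinations, triplicate.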

Mus musculus [2] = experiment: Effect on motor coordination in CD1 Albino mouse assessed as number of falls in 30 secs at 3 mg/kg, po after 30 mins by rotarod test; assay type: functional
Outline: (§1)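 Rota-rod at 16 rpm in male CD-1 mice after po dosing in 1% CMC; number of falls in 30 s counted at 15, 30, 45 and 60 min post-administration.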

Mus musculus [3] = experiment: Sedative activity in CD1 albino mouse assessed as reduction of curiosity at 3 mg/kg, po after 30 mins by hole-board test; assay type: functional, organism-based; design: dose 3 mg/kg
Outline: (§2)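 Hole-board: male CD-1 mice given compound po (1% CMC) and placed individually on the board 30 min later, free to explore panel and holes for 5 min; spontaneous motility and exploration (panel and hole movements) scored.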

Mus musculus [4] = experiment: Effect on motor coordination in CD1 Albino mouse assessed as number of falls in 30 secs at 10 mg/kg, po after 30 mins by rotarod test relative to control; assay type: functional; outline: as §1
Mus musculus [5] = experiment: Effect on motor coordination in CD1 Albino mouse assessed as number of falls in 30 secs at 30 mg/kg, po after 30 mins by rotarod test relative to control; assay type: functional; outline: as §1
Mus musculus [6] = experiment: Anticonvulsant activity against pentylenetetrazole-induced seizure in CD1 Albino mouse assessed as convulsant latency at 3 mg/kg, po after 30 mins; assay type: functional
Outline: (§3)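 Male CD-1 mice (22–24 g), compound suspended in 1% CMC (sonicated) given po in 10 ml/kg; 30 min later PTZ 90 mg/kg sc (in saline). Latency (s) to shock and to convulsions recorded; clonic generalized convulsions counted over 30 min.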

Mus musculus [7] = experiment: Anticonvulsant activity against pentylenetetrazole-induced seizure in CD1 Albino mouse assessed as convulsant latency at 10 mg/kg, po after 30 mins; assay type: functional; outline: as §3
Mus musculus [8] = experiment: Sedative activity in CD1 albino mouse assessed as reduction of curiosity at 30 mg/kg, po after 30 mins by hole-board test; assay type: functional, organism-based; design: dose 30 mg/kg; outline: as §2
Mus musculus [9] = experiment: Increase in learning and memory performance in CD1 albino mouse at 10 mg/kg, po after 24 hrs by passive avoidance test; assay type: functional, organism-based; design: dose 10 mg/kg
Outline: (§4)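 Passive avoidance in male CD-1 mice treated po 30 min before training; retention tested 24 h later. Latency to enter the dark compartment measured, maximum 60 s (training) and 180 s (retention). Means ± SEM of 15–18 mice.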

Mus musculus [10] = experiment: Anticonvulsant activity against pentylenetetrazole-induced seizure in CD1 Albino mouse assessed as convulsant latency at 30 mg/kg, po after 30 mins; assay type: functional; outline: as §3
Mus musculus [11] = experiment: Sedative activity in CD1 albino mouse assessed as reduction of explorative activity at 10 mg/kg, po after 30 mins by hole-board test; assay type: functional, organism-based; design: dose 10 mg/kg; outline: as §2
Mus musculus [12] = experiment: Anticonvulsant activity against pentylenetetrazole-induced seizure in CD1 Albino mouse assessed as shock latency at 3 mg/kg, po after 30 mins; assay type: functional; outline: as §3
Mus musculus [13] = experiment: Anticonvulsant activity against pentylenetetrazole-induced seizure in CD1 Albino mouse assessed as shock latency at 10 mg/kg, po after 30 mins; assay type: functional; outline: as §3
Mus musculus [14] = experiment: Increase in learning and memory performance in CD1 albino mouse at 3 mg/kg, po after 24 hrs by passive avoidance test; assay type: functional, organism-based; design: dose 3 mg/kg; outline: as §4
Mus musculus [15] = experiment: Anxiolytic effect in CD1 albino mouse at 10 mg/kg, po after 30 mins by light-dark box test; assay type: functional, organism-based; design: dose 10 mg/kg
Outline: (§5)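 Male CD-1 mice (22–24 g); test agent po in 1% CMC, 30 min before a light/dark box session; time (s) spent in the illuminated compartment measured. Means ± SEM of 14–21 mice.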

Mus musculus [16] = species on record: Mus musculus; experiment: Reversal of anxiolytic effect in CD1 albino mouse by light-dark box test in presence of flumazenil; assay type: functional, organism-based
Outline: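 Light/dark box in male CD-1 mice: compound po (1% CMC) 30 min before test, with flumazenil given ip at […] in saline; time (s) in illuminated compartment recorded. Means ± SEM of 14–21 mice.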

Mus musculus [17] = experiment: Anxiolytic effect in CD1 albino mouse at 3 mg/kg, po after 30 mins by light-dark box test; assay type: functional, organism-based; design: dose 3 mg/kg; outline: as §5
Mus musculus [18] = experiment: Sedative activity in CD1 albino mouse assessed as reduction of spontaneous motility at 30 mg/kg, po after 30 mins by hole-board test; assay type: functional, organism-based; design: dose 30 mg/kg; outline: as §2
Mus musculus [19] = experiment: Effect on ethanol-induced sleeping time in CD1 Albino mouse assessed as increase in duration of loss of righting reflex at 30 mg/kg, po after 30 mins; assay type: functional, organism-based; design: dose 30 mg/kg
Outline: (§6)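 Male CD-1 mice dosed po (1% CMC suspension); ethanol 4 g/kg ip given 30 min after the compound. Sleep time taken as duration of loss of righting reflex, end-point 150 min.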

Mus musculus [20] = experiment: Sedative activity in CD1 albino mouse assessed as reduction of explorative activity at 30 mg/kg, po after 30 mins by hole-board test; assay type: functional, organism-based; design: dose 30 mg/kg; outline: as §2
Mus musculus [21] = experiment: Sedative activity in CD1 albino mouse assessed as reduction of explorative activity at 3 mg/kg, po after 30 mins by hole-board test; assay type: functional, organism-based; design: dose 3 mg/kg; outline: as §2
Mus musculus [22] = experiment: Effect on ethanol-induced sleeping time in CD1 Albino mouse assessed as increase in duration of loss of righting reflex at 3 mg/kg, po after 30 mins; assay type: functional, organism-based; design: dose 3 mg/kg; outline: as §6
Mus musculus [23] = experiment: Effect on ethanol-induced sleeping time in CD1 Albino mouse assessed as increase in duration of loss of righting reflex at 10 mg/kg, po after 30 mins; assay type: functional, organism-based; design: dose 10 mg/kg; outline: as §6
Mus musculus [24] = experiment: Sedative activity in CD1 albino mouse assessed as reduction of spontaneous motility at 10 mg/kg, po after 30 mins by hole-board test; assay type: functional, organism-based; design: dose 10 mg/kg; outline: as §2
Mus musculus [25] = experiment: Anticonvulsant activity against pentylenetetrazole-induced seizure in CD1 Albino mouse assessed as shock latency at 30 mg/kg, po after 30 mins; assay type: functional; outline: as §3
Mus musculus [26] = experiment: Sedative activity in CD1 albino mouse assessed as reduction of spontaneous motility at 3 mg/kg, po after 30 mins by hole-board test; assay type: functional, organism-based; design: dose 3 mg/kg; outline: as §2

SMILES: O=C(c1cccs1)c1cnn2c1n[n+]([O-])c1ccc(Cl)cc12
- Ki [1]: 0.062 µM

SMILES: O=C(c1ccsc1)c1cnn2c1n[n+]([O-])c1ccc(Cl)cc12
- Ki [1]: 0.121 µM

SMILES: O=C(c1ccco1)c1cnn2c1n[n+]([O-])c1ccc(Cl)cc12
- Ki [1]: 0.072 µM

SMILES: O=C(c1cccs1)c1cnn2c1nnc1ccc(Oc3ccccc3)cc12
- Ki [1]: 0.0147 µM

SMILES: O=C(c1cccnc1)c1cnn2c1n[n+]([O-])c1ccc(Cl)cc12
- Ki [1]: 2.4 µM

SMILES: O=C(c1ccc[nH]1)c1cnn2c1nnc1ccc(Cl)cc12
- Ki [1]: 1.94 µM

SMILES: O=C(c1ccc[nH]1)c1cnn2c1n[n+]([O-])c1ccc(Oc3ccccc3)cc12
- Ki [1]: 0.276 µM

SMILES: O=C(c1ccc2c(c1)OCO2)c1cnn2c1n[n+]([O-])c1ccc(Cl)cc12
- Ki [1]: 2.9 µM

The next lines start with results.

- Ki [1]: 1.84 µM
SMILES: CCOc1ccc2c(c1)n1ncc(C(=O)c3ccc[nH]3)c1n[n+]2[O-]

- Ki [1]: 0.028 µM
SMILES: CCOc1ccc2c(c1)n1ncc(C(=O)c3ccco3)c1n[n+]2[O-]
- Activity (Mus musculus [2]): 0.6 count
- Activity (Mus musculus [3]): Active
- Activity (Mus musculus [4]): 0.8 count
- Activity (Mus musculus [5]): 0.6 count
- Activity (Mus musculus [6]): 328.5 s
- Activity (Mus musculus [7]): 488.2 s
- Activity (Mus musculus [8]): Active

- Ki [1]: 0.004 µM
SMILES: O=C(c1ccc[nH]1)c1cnn2c1n[n+]([O-])c1ccc(Cl)cc12
- Activity (Mus musculus [9]): Active
- Activity (Mus musculus [2]): 0.6 count
- Activity (Mus musculus [10]): 535.2 s
- Activity (Mus musculus [11]): inactive
- Activity (Mus musculus [12]): 297.5 s
- Activity (Mus musculus [13]): 264.7 s
- Activity (Mus musculus [14]): Active
- Activity (Mus musculus [15]): Active
- Activity (Mus musculus [16]): inactive
- Activity (Mus musculus [17]): inactive
- Activity (Mus musculus [18]): Active
- Activity (Mus musculus [4]): 1.2 count
- Activity (Mus musculus [19]): Active
- Activity (Mus musculus [20]): Active
- Activity (Mus musculus [21]): inactive
- Activity (Mus musculus [5]): 0.8 count
- Activity (Mus musculus [22]): Active
- Activity (Mus musculus [23]): Active
- Activity (Mus musculus [24]): inactive
- Activity (Mus musculus [6]): 498.8 s
- Activity (Mus musculus [25]): 329.6 s
- Activity (Mus musculus [7]): 647.8 s
- Activity (Mus musculus [26]): inactive

- Ki [1]: 0.045 µM
SMILES: CCOc1ccc2c(c1)n1ncc(C(=O)c3cccs3)c1n[n+]2[O-]

- Ki [1]: 5.2 µM
SMILES: Cn1cccc1C(=O)c1cnn2c1n[n+]([O-])c1ccc(Cl)cc12

- Ki [1]: 1.3 µM
SMILES: Cn1cccc1C(=O)c1cnn2c1n[n+]([O-])c1ccc(Oc3ccccc3)cc12

- Ki [1]: 0.819 µM
SMILES: CCOc1ccc2c(c1)n1ncc(C(=O)c3cccn3C)c1n[n+]2[O-]
